What was measured:
[1] = target: Calcitonin gene-related peptide type 1 receptor (Rattus norvegicus, UniProt Q63118); test: Binding affinity against [125I]-hCalcitonin gene-related peptide type alpha receptor binding sites in rat brain membrane; format: cell membranes
[2] = organism: Cavia porcellus; test: Dose inhibiting the ionotropic response induced by hCGRP-alpha in guinea pig left atrium.; format: functional; settings: Cardiac atrium
Outline: (§1)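 Atria were taken from male Hartley guinea pigs (350-400 g) and the prostatic vas deferens from male Sprague-Dawley rats (200-250 g). Tissues were mounted on platinum electrodes in oxygenated Krebs-Ringer at 37 °C and equilibrated 1 h at 0.5-1 g tension. Force-transducer responses were recorded to cumulative hCGRPα concentrations, with test peptide (1 µM) added 10 min before. Values are mean ± SE.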

[3] = organism: Cavia porcellus; test: Dose inhibiting the ionotropic response induced by hCGRP-alpha in guinea pig left atrium relative to hCGRP(8-37).; format: functional, Cardiac atrium; parameters: unit not given here
[4] = organism: Cavia porcellus; test: Dose inhibiting the chronotropic response induced by hCGRP-alpha in guinea pig right atrium.; format: functional; settings: Cardiac atrium; outline: as §1
[5] = organism: Cavia porcellus; test: Dose inhibiting the ionotropic response induced by hCGRP-alpha in guinea pig right atrium.; format: functional; settings: Cardiac atrium; outline: as §1
[6] = organism: Cavia porcellus; test: Dose inhibiting the chronotropic response induced by hCGRP-alpha in guinea pig right atrium relative to hCGRP(8-37).; format: functional, Cardiac atrium; parameters: unit not given here
[7] = organism: Cavia porcellus; test: Dose inhibiting the ionotropic response induced by hCGRP-alpha in guinea pig right atrium relative to hCGRP(8-37).; format: functional, Cardiac atrium; parameters: unit not given here
[8] = organism: Rattus norvegicus; test: Dose inhibiting the twitch response induced by hCGRP-alpha in rat vas deferens.; format: functional; outline: as §1
[9] = organism: Rattus norvegicus; test: Dose inhibiting the twitch response induced by hCGRP-alpha in rat vas deferens relative to hCGRP(8-37).; format: functional; parameters: unit not given here

Sequence of Calcitonin gene-related peptide type 1 receptor (Q63118 whole entry): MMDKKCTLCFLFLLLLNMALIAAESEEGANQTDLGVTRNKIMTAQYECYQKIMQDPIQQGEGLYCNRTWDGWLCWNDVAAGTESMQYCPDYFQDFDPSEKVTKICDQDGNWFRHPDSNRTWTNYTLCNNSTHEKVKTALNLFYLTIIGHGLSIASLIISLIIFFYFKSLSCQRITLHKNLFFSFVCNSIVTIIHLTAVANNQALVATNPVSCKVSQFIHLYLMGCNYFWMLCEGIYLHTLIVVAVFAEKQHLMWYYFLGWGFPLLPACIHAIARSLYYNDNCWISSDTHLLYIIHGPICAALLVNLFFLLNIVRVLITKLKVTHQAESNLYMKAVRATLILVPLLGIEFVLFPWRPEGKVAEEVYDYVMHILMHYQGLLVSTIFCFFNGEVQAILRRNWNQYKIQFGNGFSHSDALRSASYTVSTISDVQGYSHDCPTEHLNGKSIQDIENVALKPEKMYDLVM

With `CC(C)C[C@H](NC(=O)CNC(=O)[C@H](C)NC(=O)[C@H](CC(C)C)NC(=O)[C@H](CCCN=C(N)N)NC(=O)[C@@H](N)Cc1c[nH]cn1)C(=O)N[C@@H](CC(C)C)C(=O)N[C@@H](CO)C(=O)N[C@@H](CCCN=C(N)N)C(=O)N[C@@H](CO)C(=O)NCC(=O)NCC(=O)N[C@H](C(=O)N[C@H](C(=O)N[C@@H](CCCCN)C(=O)N[C@@H](CC(N)=O)C(=O)N[C@@H](CC(N)=O)C(=O)N[C@@H](Cc1ccccc1)C(=O)N[C@H](C(=O)N1CCC[C@H]1C(=O)N[C@H](C(=O)N[C@@H](CC(N)=O)C(=O)N[C@H](C(=O)NCC(=O)N[C@@H](CO)C(=O)N[C@@H](CCCCN)C(=O)N[C@@H](C)C(=O)N[C@@H](Cc1ccccc1)C(N)=O)C(C)C)[C@@H](C)O)C(C)C)C(C)C)C(C)C` the IC50 [1] was 10 nM, the EC50 [2] was 65 nM and the Relative potency [3] was 34. For the same compound, the EC50 [4] was 77 nM, the EC50 [5] was 114 nM and the Relative potency [6] was 27. The Relative potency [7] was 43, the EC50 [8] was 3.2 nM and the Relative potency [9] was 48.

Work on `CC(C)C[C@H](NC(=O)CNC(=O)[C@H](C)NC(=O)[C@H](CC(C)C)NC(=O)[C@H](CCCN=C(N)N)NC(=O)[C@H](C)NC(=O)[C@@H](NC(=O)[C@@H](N)C(C)C)[C@@H](C)O)C(=O)N[C@@H](CC(C)C)C(=O)N[C@@H](CO)C(=O)N[C@@H](CCCN=C(N)N)C(=O)N[C@@H](CO)C(=O)NCC(=O)NCC(=O)N[C@H](C(=O)N[C@H](C(=O)N[C@@H](CCCCN)C(=O)N[C@@H](CC(N)=O)C(=O)N[C@@H](CC(N)=O)C(=O)N[C@@H](Cc1ccccc1)C(=O)N[C@H](C(=O)N1CCC[C@H]1C(=O)N[C@H](C(=O)N[C@@H](CC(N)=O)C(=O)N[C@H](C(=O)NCC(=O)N[C@@H](CO)C(=O)N[C@@H](CCCCN)C(=O)N[C@@H](C)C(=O)N[C@@H](Cc1ccccc1)C(N)=O)C(C)C)[C@@H](C)O)C(C)C)C(C)C)C(C)C` yielded an EC50 [2] of 95 nM, an EC50 [4] of 129 nM and an EC50 [5] of 179 nM. For the same compound, the EC50 [8] was 3.2 nM.

With `CC(C)C[C@H](NC(=O)CNC(=O)[C@H](C)NC(=O)[C@H](CC(C)C)NC(=O)[C@H](CCCN=C(N)N)NC(=O)[C@H](Cc1c[nH]cn1)NC(=O)[C@H](C)NC(=O)[C@@H](N)C(C)C)C(=O)N[C@@H](CC(C)C)C(=O)N[C@@H](CO)C(=O)N[C@@H](CCCN=C(N)N)C(=O)N[C@@H](CO)C(=O)NCC(=O)NCC(=O)N[C@H](C(=O)N[C@H](C(=O)N[C@@H](CCCCN)C(=O)N[C@@H](CC(N)=O)C(=O)N[C@@H](CC(N)=O)C(=O)N[C@@H](Cc1ccccc1)C(=O)N[C@H](C(=O)N1CCC[C@H]1C(=O)N[C@H](C(=O)N[C@@H](CC(N)=O)C(=O)N[C@H](C(=O)NCC(=O)N[C@@H](CO)C(=O)N[C@@H](CCCCN)C(=O)N[C@@H](C)C(=O)N[C@@H](Cc1ccccc1)C(N)=O)C(C)C)[C@@H](C)O)C(C)C)C(C)C)C(C)C` the IC50 [1] was 6.8 nM, the EC50 [2] was 117 nM and the Relative potency [3] was 60. It also gave an EC50 [4] of 238 nM, an EC50 [5] of 193 nM and a Relative potency [6] of 82. The Relative potency [7] was 72, the EC50 [8] was 2.4 nM and the Relative potency [9] was 36.

In the case of `CC(C)C[C@H](NC(=O)CNC(=O)[C@H](C)NC(=O)[C@H](CC(C)C)NC(=O)[C@H](CCCN=C(N)N)NC(=O)[C@H](Cc1c[nH]cn1)NC(=O)[C@@H](NC(=O)[C@@H](NC(=O)[C@@H]1CSSC[C@H](NC(=O)[C@H](C)N)C(=O)N[C@@H](CC(=O)O)C(=O)N[C@@H]([C@@H](C)O)C(=O)N[C@@H](C)C(=O)N[C@@H]([C@@H](C)O)C(=O)N1)C(C)C)[C@@H](C)O)C(=O)N[C@@H](CC(C)C)C(=O)N[C@@H](CO)C(=O)N[C@@H](CCCN=C(N)N)C(=O)N[C@@H](CO)C(=O)NCC(=O)NCC(=O)N[C@H](C(=O)N[C@H](C(=O)N[C@@H](CCCCN)C(=O)N[C@@H](CC(N)=O)C(=O)N[C@@H](CC(N)=O)C(=O)N[C@@H](Cc1ccccc1)C(=O)N[C@H](C(=O)N1CCC[C@H]1C(=O)N[C@H](C(=O)N[C@@H](CC(N)=O)C(=O)N[C@H](C(=O)NCC(=O)N[C@@H](CO)C(=O)N[C@@H](CCCCN)C(=O)N[C@@H](C)C(=O)N[C@@H](Cc1ccccc1)C(N)=O)C(C)C)[C@@H](C)O)C(C)C)C(C)C)C(C)C`, the EC50 [2] is reported as 8.7 nM, the EC50 [4] is reported as 19 nM and the EC50 [5] is reported as 7.9 nM. For the same compound, the EC50 [8] was 1.4 nM.

For `CC(C)C[C@H](NC(=O)CNC(=O)[C@H](C)NC(=O)[C@H](CC(C)C)NC(=O)[C@H](CCCN=C(N)N)NC(=O)[C@H](Cc1c[nH]cn1)NC(=O)[C@@H](N)[C@@H](C)O)C(=O)N[C@@H](CC(C)C)C(=O)N[C@@H](CO)C(=O)N[C@@H](CCCN=C(N)N)C(=O)N[C@@H](CO)C(=O)NCC(=O)NCC(=O)N[C@H](C(=O)N[C@H](C(=O)N[C@@H](CCCCN)C(=O)N[C@@H](CC(N)=O)C(=O)N[C@@H](CC(N)=O)C(=O)N[C@@H](Cc1ccccc1)C(=O)N[C@H](C(=O)N1CCC[C@H]1C(=O)N[C@H](C(=O)N[C@@H](CC(N)=O)C(=O)N[C@H](C(=O)NCC(=O)N[C@@H](CO)C(=O)N[C@@H](CCCCN)C(=O)N[C@@H](C)C(=O)N[C@@H](Cc1ccccc1)C(N)=O)C(C)C)[C@@H](C)O)C(C)C)C(C)C)C(C)C`, the EC50 [2] was 215 nM, the EC50 [4] was 180 nM and the EC50 [5] was 225 nM. It also gave an EC50 [8] of 7.6 nM.

`CC(C)C[C@H](NC(=O)CNC(=O)[C@H](C)NC(=O)[C@H](CC(C)C)NC(=O)[C@@H](N)CCCN=C(N)N)C(=O)N[C@@H](CC(C)C)C(=O)N[C@@H](CO)C(=O)N[C@@H](CCCN=C(N)N)C(=O)N[C@@H](CO)C(=O)NCC(=O)NCC(=O)N[C@H](C(=O)N[C@H](C(=O)N[C@@H](CCCCN)C(=O)N[C@@H](CC(N)=O)C(=O)N[C@@H](CC(N)=O)C(=O)N[C@@H](Cc1ccccc1)C(=O)N[C@H](C(=O)N1CCC[C@H]1C(=O)N[C@H](C(=O)N[C@@H](CC(N)=O)C(=O)N[C@H](C(=O)NCC(=O)N[C@@H](CO)C(=O)N[C@@H](CCCCN)C(=O)N[C@@H](C)C(=O)N[C@@H](Cc1ccccc1)C(N)=O)C(C)C)[C@@H](C)O)C(C)C)C(C)C)C(C)C` showed an EC50 [2] of 30 nM, an EC50 [4] of 65 nM and an EC50 [5] of 89 nM. The EC50 [8] was 1.4 nM.

`CC(C)C[C@H](NC(=O)CNC(=O)[C@H](C)NC(=O)[C@H](CC(C)C)NC(=O)[C@H](CCCNC(=N)N)NC(=O)[C@H](Cc1cnc[nH]1)NC(=O)[C@@H](NC(=O)[C@@H](N)C(C)C)[C@@H](C)O)C(=O)N[C@@H](CC(C)C)C(=O)N[C@@H](CO)C(=O)N[C@@H](CCCNC(=N)N)C(=O)N[C@@H](CO)C(=O)NCC(=O)NCC(=O)N[C@H](C(=O)N[C@H](C(=O)N[C@@H](CCCCN)C(=O)N[C@@H](CC(N)=O)C(=O)N[C@@H](CC(N)=O)C(=O)N[C@@H](Cc1ccccc1)C(=O)N[C@H](C(=O)N1CCC[C@H]1C(=O)N[C@H](C(=O)N[C@@H](CC(N)=O)C(=O)N[C@H](C(=O)NCC(=O)N[C@@H](CO)C(=O)N[C@@H](CCCCN)C(=O)N[C@@H](C)C(=O)N[C@@H](Cc1ccccc1)C(N)=O)C(C)C)[C@@H](C)O)C(C)C)C(C)C)C(C)C` showed an EC50 [2] of 194 nM, an EC50 [4] of 290 nM and an EC50 [5] of 267 nM. It also gave an EC50 [8] of 6.7 nM.

For H-VTHALAGLLSRSGGVVKNNFVPTNVGSKAF-NH2, the IC50 [1] was 33 nM, the EC50 [2] was 58 nM and the Relative potency [3] was 30. It also gave an EC50 [4] of 83 nM, an EC50 [5] of 106 nM and a Relative potency [6] of 29. It also gave a Relative potency [7] of 40, an EC50 [8] of 3.1 nM and a Relative potency [9] of 46.

With H-VTHRAAGLLSRSGGVVKNNFVPTNVGSKAF-NH2 the IC50 [1] was 22 nM, the EC50 [2] was 89 nM and the Relative potency [3] was 46. The EC50 [4] was 116 nM, the EC50 [5] was 116 nM and the Relative potency [6] was 40. It also gave a Relative potency [7] of 43, an EC50 [8] of 2.2 nM and a Relative potency [9] of 33.

From ChEMBL document CHEMBL1126178, “Structure-activity study of hCGRP8-37, a calcitonin gene-related peptide receptor antagonist” (J Med Chem, 1992)
